Test results from ChEMBL document CHEMBL4411328, “Synthesis and Structural/Functional Characterization of Selective M14 Metallocarboxypeptidase Inhibitors Based on Phosphinic Pseudopeptide Scaffold: Implications on the Design of Specific Optical Probes” (J Med Chem, 2019).
pKi: −log10 of the molar value. Active and inactive are the calls of the source. The calls are words filed in the database; no cut-off is given here.

What was measured:
Carboxypeptidase A2 = molecular target: T1, Carboxypeptidase A2 (Homo sapiens, UniProt P48052); assay: Inhibition of human CPA2 using AAFP as substrate preincubated for 45 mins to 2 hrs measured at 30 sec intervals for 15 mins by UV/vis-spectrophotometry
T1 sequence (P48052 whole entry): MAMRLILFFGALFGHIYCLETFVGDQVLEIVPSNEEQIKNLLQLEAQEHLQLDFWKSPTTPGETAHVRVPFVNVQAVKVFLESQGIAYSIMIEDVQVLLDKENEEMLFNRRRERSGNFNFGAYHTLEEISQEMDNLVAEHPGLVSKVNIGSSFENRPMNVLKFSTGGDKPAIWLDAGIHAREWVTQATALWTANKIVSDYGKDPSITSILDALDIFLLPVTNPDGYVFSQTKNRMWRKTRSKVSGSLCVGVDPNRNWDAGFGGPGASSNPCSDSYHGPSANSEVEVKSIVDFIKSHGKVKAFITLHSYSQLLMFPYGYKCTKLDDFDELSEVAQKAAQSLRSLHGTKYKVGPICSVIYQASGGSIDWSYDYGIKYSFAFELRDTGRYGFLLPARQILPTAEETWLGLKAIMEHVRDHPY
Procedure, shortened: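 hCPA2 was used at 3.0x10-8 M with AAFP substrate at 1.0x10-4 M, read at 355 nm, in 20 mM Tris-HCl pH 7.5, 500 mM NaCl, 1% DMSO, 0.05% Brij-35. After a 45 min preincubation at 37 °C, initial rates were followed at 30 sec intervals for 15 min, in triplicate. Kiapp was fitted by the tight-binding equation.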

[1] = molecular target: T2, Carboxypeptidase D (Homo sapiens) (UniProt O75976); assay: Inhibition of human CPD at 1 nM to 1 mM using AAFA as substrate preincubated for 45 mins to 2 hrs measured at 30 sec intervals for 15 mins by UV/vis-spectrophotometry
T2 sequence (whole entry): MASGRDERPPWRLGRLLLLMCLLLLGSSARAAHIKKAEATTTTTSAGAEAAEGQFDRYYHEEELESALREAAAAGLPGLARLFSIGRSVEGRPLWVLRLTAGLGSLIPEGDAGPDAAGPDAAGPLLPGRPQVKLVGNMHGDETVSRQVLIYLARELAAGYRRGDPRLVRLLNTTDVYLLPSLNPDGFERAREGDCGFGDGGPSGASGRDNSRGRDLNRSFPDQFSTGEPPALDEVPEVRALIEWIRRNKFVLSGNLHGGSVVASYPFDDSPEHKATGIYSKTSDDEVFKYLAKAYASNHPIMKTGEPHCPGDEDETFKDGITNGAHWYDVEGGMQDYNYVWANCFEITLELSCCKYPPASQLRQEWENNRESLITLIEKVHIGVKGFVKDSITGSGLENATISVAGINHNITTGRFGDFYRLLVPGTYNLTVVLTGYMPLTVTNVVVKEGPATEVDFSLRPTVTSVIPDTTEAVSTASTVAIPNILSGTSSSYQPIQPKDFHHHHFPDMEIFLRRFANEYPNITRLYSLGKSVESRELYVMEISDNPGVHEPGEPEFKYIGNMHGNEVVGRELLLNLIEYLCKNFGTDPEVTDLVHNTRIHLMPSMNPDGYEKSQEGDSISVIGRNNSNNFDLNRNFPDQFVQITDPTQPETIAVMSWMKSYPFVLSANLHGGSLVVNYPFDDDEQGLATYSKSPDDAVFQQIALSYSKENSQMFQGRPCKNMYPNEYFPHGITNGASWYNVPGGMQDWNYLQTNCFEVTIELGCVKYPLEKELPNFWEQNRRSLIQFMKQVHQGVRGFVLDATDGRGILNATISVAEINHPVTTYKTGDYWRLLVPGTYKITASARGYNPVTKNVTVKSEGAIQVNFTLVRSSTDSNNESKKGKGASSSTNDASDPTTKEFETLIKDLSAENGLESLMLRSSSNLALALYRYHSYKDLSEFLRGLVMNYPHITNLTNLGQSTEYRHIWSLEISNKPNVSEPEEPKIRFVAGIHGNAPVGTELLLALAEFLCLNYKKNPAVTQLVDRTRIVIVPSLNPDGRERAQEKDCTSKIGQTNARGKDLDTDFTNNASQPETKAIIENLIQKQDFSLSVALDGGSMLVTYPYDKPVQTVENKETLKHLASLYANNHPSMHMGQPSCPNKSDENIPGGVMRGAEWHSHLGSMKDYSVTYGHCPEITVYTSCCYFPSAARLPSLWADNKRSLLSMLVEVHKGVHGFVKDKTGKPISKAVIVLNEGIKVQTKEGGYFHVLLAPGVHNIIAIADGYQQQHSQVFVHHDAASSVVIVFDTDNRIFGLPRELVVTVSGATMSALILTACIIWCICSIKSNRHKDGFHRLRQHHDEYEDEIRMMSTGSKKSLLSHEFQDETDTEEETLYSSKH
Procedure, shortened: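 hCPD was used at 2.0x10-8 M with AAFA substrate at 1.0x10-4 M, monitored at 355 nm. Buffer was 20 mM Tris-HCl pH 7.5, 100 mM NaCl, 1% DMSO, 0.05% Brij-35. Preincubation was 45 min at 37 °C. Residual activity at a range of inhibitor concentrations was measured from initial rates (30 sec reads, 15 min), in triplicate. Kiapp came from the tight-binding fit.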

[2] = molecular target: T3, Carboxypeptidase B (Homo sapiens) (UniProt P15086); assay: Inhibition of human CPB1 at 1 nM to 1 mM using AAFA as substrate preincubated for 45 mins to 2 hrs measured at 30 sec intervals for 15 mins by UV/vis-spectrophotometry
T3 sequence (whole entry): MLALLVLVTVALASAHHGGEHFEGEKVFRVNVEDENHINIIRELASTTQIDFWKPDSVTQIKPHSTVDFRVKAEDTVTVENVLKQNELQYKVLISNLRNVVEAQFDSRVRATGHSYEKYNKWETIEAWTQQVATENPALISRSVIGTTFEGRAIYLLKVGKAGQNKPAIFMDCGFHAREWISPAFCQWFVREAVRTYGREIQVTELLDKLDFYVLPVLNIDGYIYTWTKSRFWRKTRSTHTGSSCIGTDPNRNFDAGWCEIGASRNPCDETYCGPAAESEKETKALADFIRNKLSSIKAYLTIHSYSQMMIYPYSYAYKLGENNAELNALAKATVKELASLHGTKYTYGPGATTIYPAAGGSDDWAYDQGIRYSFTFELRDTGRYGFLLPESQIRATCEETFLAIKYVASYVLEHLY
Procedure, shortened: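 hCPB1 was used at 6.0x10-9 M with 1.0x10-4 M AAFA, read at 355 nm. After 45 min preincubation with inhibitor at 37 °C, residual activity at varied inhibitor concentrations was followed for 15 min at 30 sec intervals, in triplicate. Kiapp was fitted with the tight-binding equation.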

Structure (SMILES)	pKi (Carboxypeptidase A2)	inhibition [1]	inhibition [2]
CC(=O)N[C@@H](CCC(=O)O)C(=O)N[C@@H](C)P(=O)(O)C[C@@H](CCc1ccccc1)C(=O)O	8.34	inactive	inactive
C[C@H](NC(=O)[C@H](Cc1ccc(O)cc1)NC(=O)COCCOCCNC(=O)CCOCCOCCOCCNC(=O)CCc1ccc(C(=C\C=C2\N(CCCCS(=O)(=O)O)c3ccc4c(S(=O)(=O)[O-])cc(S(=O)(=O)O)cc4c3C2(C)C)/C=C/C2=[N+](CCCCS(=O)(=O)O)c3ccc4c(S(=O)(=O)O)cc(S(=O)(=O)O)cc4c3C2(C)C)cc1)P(=O)(O)C[C@@H](CCc1ccccc1)C(=O)O	8.28	inactive	inactive
CC(=O)NCCOCCOCC(=O)N[C@@H](Cc1ccc(O)cc1)C(=O)N[C@@H](C)P(=O)(O)C[C@@H](CCc1ccccc1)C(=O)O	8.24	inactive	inactive
C[C@H](NC(=O)[C@H](Cc1ccc(O)cc1)NC(=O)COCCOCCN)P(=O)(O)C[C@@H](CCc1ccccc1)C(=O)O	8.11	inactive	inactive
CC(=O)N[C@@H](CC(C)C)C(=O)N[C@@H](Cc1ccccc1)P(=O)(O)C[C@@H](CCc1ccccc1)C(=O)O	9.70	inactive	inactive

Continued by rising pKi (Carboxypeptidase A2), values first:

pKi (Carboxypeptidase A2)	inhibition [1]	inhibition [2]	Structure (SMILES)
7.86	inactive	inactive	CC(=O)N[C@@H](CO)C(=O)N[C@@H](C)P(=O)(O)C[C@@H](CCc1ccccc1)C(=O)O
8.49	inactive	inactive	CC(=O)N1CCC[C@H]1C(=O)N[C@@H](C)P(=O)(O)C[C@@H](CCc1ccccc1)C(=O)O
8.62	inactive	inactive	CC(=O)N[C@@H](CCCCN)C(=O)N[C@@H](C)P(=O)(O)C[C@@H](CCc1ccccc1)C(=O)O
8.77	inactive	inactive	CC(=O)N[C@@H](Cc1ccc(O)cc1)C(=O)N[C@@H](C)P(=O)(O)C[C@@H](CCc1ccccc1)C(=O)O
9.15	inactive	inactive	CC(=O)N[C@@H](CC(C)C)C(=O)N[C@@H](C)P(=O)(O)C[C@@H](CCc1ccccc1)C(=O)O
